Data set [1] deals with Microglia. In words: Antiinflammatory activity against Sprague-Dawley rat microglial cells assessed as downregulation of TNF-alpha mRNA expression at 2.5 uM pretreated with compound for 1 hr followed by LPS stimulation for 6 hrs by real-time PCR analysis. The class given is functional, cell-based. Conditions: time 7.0 hrs. The method in brief: (§1)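 Primary cortical microglia (postnatal day 1 rat pups, shaken off mixed glial cultures, ~97% Iba1-positive). Compound (DMSO ≤0.1%) for 1 h, then 100 ng/mL ultra-pure E. coli LPS for 6 h. QIAzol RNA extraction, SuperScript IV reverse transcription, real-time PCR. Mean ± SEM, n = 3 in triplicate; one-way ANOVA, Holm-Sidak test.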
In general terms: Real-time PCR tracks product formation cycle by cycle.

Data set [2] deals with Amyloid-beta precursor protein (Homo sapiens) (UniProt P05067). In words: Anti-oligomeric activity against Abeta42 (unknown origin) assessed as depletion of the formation of toxic HMW Abeta42 oligomers at 1 uM measured at day 7 to 10 from sample solubilization by capillary electrophoresis assay. As to conditions: time 7-10 day. The method, boiled down:
(§2)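 Aβ42 stock diluted to 221 μM in 20 mM sodium phosphate pH 7.4 containing compound (ethanol stocks 1.53 mM). Capillary electrophoresis: BGE 80 mM sodium phosphate pH 7.4, 30 mbar × 3 s hydrodynamic injection, +12 kV, 25 °C, 200 nm detection. Oligomers assigned by effective mobility; HMW oligomer peak quantified semiquantitatively as normalised area %.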

Data set [3] can be described thus: Toxicity against Drosophila W1118 assessed as proportion of eclosed-flies at 20 uM measured after 72 hrs.
Data set [4] deals with Amyloid-beta precursor protein (Homo sapiens) (UniProt P05067). Briefly: Anti-oligomeric activity against Abeta42 (unknown origin) assessed as depletion of the formation of toxic HMW Abeta42 oligomers at 2.5 uM measured after 2 to 10 days from sample solubilization by capillary electrophoresis assay. Conditions: time 2-10 day. The method in brief: as §2
Sequence of Amyloid-beta precursor protein (Homo sapiens) (P05067 whole entry, the tested form may be a part): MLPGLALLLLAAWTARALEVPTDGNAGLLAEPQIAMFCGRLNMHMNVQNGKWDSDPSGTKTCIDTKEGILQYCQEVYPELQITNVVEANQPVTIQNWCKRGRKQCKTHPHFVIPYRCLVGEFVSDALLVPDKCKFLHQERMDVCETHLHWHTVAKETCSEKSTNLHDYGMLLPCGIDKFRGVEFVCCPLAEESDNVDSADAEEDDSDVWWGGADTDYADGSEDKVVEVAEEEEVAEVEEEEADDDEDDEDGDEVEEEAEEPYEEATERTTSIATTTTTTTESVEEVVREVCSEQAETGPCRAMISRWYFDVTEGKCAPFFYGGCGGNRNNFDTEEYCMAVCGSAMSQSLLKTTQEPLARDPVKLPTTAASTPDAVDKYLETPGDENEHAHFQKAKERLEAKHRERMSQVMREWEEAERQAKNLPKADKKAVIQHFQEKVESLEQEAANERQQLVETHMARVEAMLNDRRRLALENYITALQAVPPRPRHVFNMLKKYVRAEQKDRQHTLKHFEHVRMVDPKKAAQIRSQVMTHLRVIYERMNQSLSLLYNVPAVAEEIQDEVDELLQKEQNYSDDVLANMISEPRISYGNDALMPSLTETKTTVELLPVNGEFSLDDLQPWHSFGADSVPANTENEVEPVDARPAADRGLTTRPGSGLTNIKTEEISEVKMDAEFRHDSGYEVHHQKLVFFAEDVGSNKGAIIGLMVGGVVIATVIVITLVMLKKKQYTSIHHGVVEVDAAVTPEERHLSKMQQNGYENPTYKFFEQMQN
Data set [5] deals with Drosophila. Briefly: Antioxidant activity in Spastin Drosophila (Tubulin/Gal4 RNAi DSpast) neurodegenerative model assessed as decrease in intracelluar ROS level in A2 muscle at 10 uM flies raised in compound-enriched food by DHE staining based fluorescence analysis. The format is functional, organism-based. The method, boiled down: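 Spastin-RNAi (Tubulin-Gal4 cross, 28 °C) third-instar larvae raised on compound-enriched food, dissected in HL3, stained 30 min with 30 μM DHE, fixed in 4% PFA, DAPI counterstained. Confocal imaging (DHE 580–630 nm); two 2500 μm² ROIs per muscle or two 1900 μm² ROIs per brain, 10–15 larvae per group; DHE/DAPI ratio.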

Data set [6] concerns SH-SY5Y. In words: Cytotoxicity against human SH-SY5Y cells assessed as decrease in cell viability at >2.5 uM incubated for 24 hrs by MTT assay. The format is toxicity, cell-based. The method, boiled down:
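SH-SY5Y, 2×10^4 cells/well, grown 24 h then exposed 24 h (1.25–40 μM) at 37 °C, 5% CO2. MTT 0.5 mg/mL in HBSS for 2 h, washed, formazan dissolved in isopropanol, read at 570 nm (reference 690 nm).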

The test system of data set [7] is Drosophila. In words: Effect on CAT transcript expression in Spastin Drosophila (Tubulin/Gal4 RNAi DSpast) neurodegenerative model at 10 uM flies raised in compound-enriched food by real-time PCR analysis. The class given is functional. The method, boiled down: (§3)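 Total RNA from 5 third-instar Spastin-RNAi larvae raised on standard or compound-enriched food; Tubulin-Gal4/+ as control line. One-step SYBR RT-qPCR normalised to Rp49 by the 2^−ΔΔCt method. n = 3 experiments; one-way ANOVA, Tukey's test.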

Data set [8] deals with Drosophila. Briefly: Downregulation of Nrf2 transcript expression in Spastin Drosophila (Tubulin/Gal4 RNAi DSpast) neurodegenerative model at 10 uM flies raised in compound-enriched food by real-time PCR analysis. The class given is functional. The method, boiled down: as §3
A short description of data set [9]: Effect on IL-1 beta release in Sprague-Dawley rat microglial cells at 2.5 uM by ELISA. The class given is toxicity, cell-based. As to conditions: microglia. The method, boiled down: (§4)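 Primary cortical rat microglia in DMSO (≤0.1%) or vehicle for 1 h, then 100 ng/mL LPS for 24 h. TNF-α and IL-1β in culture medium by ELISA against standard curves (pg/mL), expressed as % of LPS-stimulated cultures. Mean ± SEM of 3 independent experiments; one-way ANOVA, Holm-Sidak test.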

Data set [10] can be described thus: Toxicity against Drosophila W1118 assessed as proportion of eclosed-flies at 10 uM measured after 72 hrs.
In data set [11] the target is Keap1/Nrf2 (Homo sapiens) (UniProt Q16236+Q14145). Briefly: Activation of Keap1/Nrf2 in human SH-SY5Y cells assessed as Nrf2 nuclear translocation by measuring increase in nuclear to cytosolic Nrf2 ratio at 2.5 uM incubated for 3 hrs by western blot analysis. The format is cell-based. As to conditions: filed as activator. The method in brief: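 SH-SY5Y seeded 2×10^6 cells/dish, grown 24 h, then exposed 3 h at 37 °C, 5% CO2. Nuclear and cytosolic fractions immunoblotted for Nrf2, membranes stripped and reprobed for β-actin and lamin B1 as loading references. Mean ± SEM of three independent experiments; one-way ANOVA with Dunnett's test.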
Sequence of Keap1/Nrf2 (Homo sapiens) (Q14145 whole entry, looked up): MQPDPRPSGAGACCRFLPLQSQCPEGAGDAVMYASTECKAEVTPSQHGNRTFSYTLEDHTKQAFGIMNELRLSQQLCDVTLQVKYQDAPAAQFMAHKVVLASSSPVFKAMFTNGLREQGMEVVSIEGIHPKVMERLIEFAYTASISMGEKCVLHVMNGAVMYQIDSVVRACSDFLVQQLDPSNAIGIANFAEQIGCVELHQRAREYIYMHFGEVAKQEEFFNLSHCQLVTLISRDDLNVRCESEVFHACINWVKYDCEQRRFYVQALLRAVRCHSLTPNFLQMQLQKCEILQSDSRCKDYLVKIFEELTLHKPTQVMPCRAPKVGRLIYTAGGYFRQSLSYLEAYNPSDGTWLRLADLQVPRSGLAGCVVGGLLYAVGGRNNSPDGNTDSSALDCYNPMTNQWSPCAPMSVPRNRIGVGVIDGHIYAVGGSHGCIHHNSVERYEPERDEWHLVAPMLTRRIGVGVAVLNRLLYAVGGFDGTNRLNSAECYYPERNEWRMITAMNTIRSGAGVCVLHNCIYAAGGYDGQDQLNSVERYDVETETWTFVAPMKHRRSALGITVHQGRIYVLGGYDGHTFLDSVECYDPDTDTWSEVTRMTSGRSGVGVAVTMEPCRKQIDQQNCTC
Sequence of Keap1/Nrf2 (Homo sapiens) (Q16236 whole entry, looked up): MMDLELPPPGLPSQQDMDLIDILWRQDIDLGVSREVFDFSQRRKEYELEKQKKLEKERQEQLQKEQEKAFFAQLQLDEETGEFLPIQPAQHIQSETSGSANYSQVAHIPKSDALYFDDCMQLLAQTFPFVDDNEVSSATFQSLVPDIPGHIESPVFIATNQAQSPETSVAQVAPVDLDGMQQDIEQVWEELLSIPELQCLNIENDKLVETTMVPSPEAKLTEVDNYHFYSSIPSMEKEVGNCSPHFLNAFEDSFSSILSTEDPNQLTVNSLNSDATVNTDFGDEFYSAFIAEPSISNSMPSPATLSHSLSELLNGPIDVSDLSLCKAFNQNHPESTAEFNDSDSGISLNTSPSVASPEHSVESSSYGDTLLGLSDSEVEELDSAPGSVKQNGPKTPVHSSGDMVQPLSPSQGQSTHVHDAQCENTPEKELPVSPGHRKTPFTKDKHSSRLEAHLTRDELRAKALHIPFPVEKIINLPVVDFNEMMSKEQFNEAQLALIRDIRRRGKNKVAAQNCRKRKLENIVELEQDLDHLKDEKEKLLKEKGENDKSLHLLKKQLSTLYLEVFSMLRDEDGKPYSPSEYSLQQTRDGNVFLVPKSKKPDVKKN
(In general: A western blot detects proteins with antibodies after separation by electrophoresis.)

Data set [12] relates to Microglia. Briefly: Antiinflammatory activity against Sprague-Dawley rat microglial cells assessed as inhibition of LPS-induced IL-1 beta production at 1 uM pretreated with compound for 1 hr followed by LPS stimulation for 24 hrs by ELISA. Conditions: time 25.0 hrs. The class given is functional, cell-based. The method in brief:
as §4
On the technique in general: ELISA stands for enzyme-linked immunosorbent assay.

A short description of data set [13]: Toxicity against Drosophila W1118 assessed as proportion of eclosed-flies at 1 uM measured after 72 hrs.
Data set [14] has as its system Microglia. Briefly: Antiinflammatory activity against Sprague-Dawley rat microglial cells assessed as downregulation of IL-1 beta mRNA expression at 2.5 uM pretreated with compound for 1 hr followed by LPS stimulation for 6 hrs by real-time PCR analysis. The class given is functional, cell-based. As to conditions: time 7.0 hrs. The method, boiled down: as §1
The nature of data set [15]: Toxicity against Drosophila W1118 assessed as proportion of eclosed-flies at 50 uM measured after 72 hrs.
The nature of data set [16]: Effect on TNF-alpha release in Sprague-Dawley rat microglial cells at 2.5 uM by ELISA. The class given is toxicity, cell-based. Conditions: microglia. The method, boiled down: as §4
The test system of data set [17] is Microglia. In words: Antiinflammatory activity against Sprague-Dawley rat microglial cells assessed as inhibition of LPS-induced TNF-alpha production at 1 to 2.5 uM pretreated with compound for 1 hr followed by LPS stimulation for 24 hrs by ELISA. The class given is functional, cell-based. As to conditions: dose 1-2.5 µM, time 25.0 hrs. The method in brief: as §4

Data set [18] addresses Amyloid-beta precursor protein (Homo sapiens) (UniProt P05067). In words: Anti-oligomeric activity against Abeta42 (unknown origin) assessed as depletion of the formation of toxic HMW Abeta42 oligomers at 5 uM measured at day 7 from sample solubilization by capillary electrophoresis assay. Conditions: time 7.0 day. The method in brief: as §2
Data set [19] relates to Microglia. In words: Cytotoxicity against Sprague-Dawley rat microglial cells assessed as decrease in cell viability at 5 uM incubated for 24 hrs by MTT assay. The class given is toxicity, cell-based. The method, boiled down:
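Primary rat microglia, 6×10^4 cells/well, switched to serum-free medium 1 h before 24 h exposure (1–20 μM, DMSO ≤0.1%). MTT 0.18 mg/mL for 4 h at 37 °C, formazan dissolved in DMSO, absorbance 570 nm (reference 630 nm). Vehicle-treated cells = 100% viability.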

A short description of data set [20]: Toxicity against Drosophila W1118 assessed as minimum toxic concentration by measuring eclosion rate measured for 72 hrs.
The subject of data set [21] is Microglia. In words: Antiinflammatory activity against Sprague-Dawley rat microglial cells assessed as inhibition of LPS-induced IL-1 beta production at 1 to 2.5 uM pretreated with compound for 1 hr followed by LPS stimulation for 24 hrs by ELISA. The class given is functional, cell-based. Conditions: dose 1-2.5 µM, time 25.0 hrs. The method in brief: as §4

The structures appear in SMILES notation. The source made the active and inactive calls. The calls are words filed in the database; no cut-off is given here.

Turning to `CCCCn1cc(C/C(C(=O)/C=C/c2ccc(OC)cc2)=C(O)\C=C\c2ccc(OC)cc2)nn1`, the result in data set [1], in [2], in [4], in [5], in data set [11] and in data set [12] was Active. For the same compound, the result in [14], in [17], in data set [18] and in data set [21] was Active. Further, the Activity is 88.099% in [3]; “Toxic” in data set [6]; “Non-Toxic” in data set [9]; 93.831% in data set [10]; 95.238% in data set [13]; 71.309% in [15]. The values for the Activity entry in [16] and in [19] were “Non-Toxic” and “Toxic”, respectively. For the same compound, the outcome in data set [7] was inactive. Moreover, the inhibition result in data set [8] was “Active”. The MTC in data set [20] was 10 µM.

The record behind these values is ChEMBL document CHEMBL5321214, “Targeting the multifaceted neurotoxicity of Alzheimer's disease by tailored functionalisation of the curcumin scaffold” (Eur J Med Chem, 2023).
